{"source": "ChEMBL document CHEMBL1212892", "about": "“Tirucallane-type alkaloids from the bark of Dysoxylum laxiracemosum” (J Nat Prod, 2010)", "type_in_all_cases": "functional, cell-based", "key": {"[1]": {"system": "HL-60", "assay": "Cytotoxicity against human HL60 cells after 48 hrs by MTT assay", "conditions": "HL-60, 48 h", "in_short": "(§1)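 Cells grown in RPMI-1640 or DMEM with 10% FBS, 37 °C, 5% CO2. Adherent cells seeded at 1 × 10^5 cells/mL and left 12 h to attach before dosing; suspension cells seeded just before dosing. Compound at 0.0625, 0.32, 1.6, 8 and 40 µM in triplicate for 48 h, cisplatin positive control. Viability by MTT; IC50 by Reed and Muench method.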"}, "[2]": {"system": "SMMC-7721", "assay": "Cytotoxicity against human SMMC7721 cells after 48 hrs by MTT assay", "conditions": "SMMC-7721, 48 h", "in_short": "as §1"}, "[3]": {"system": "A549", "assay": "Cytotoxicity against human A549 cells after 48 hrs by MTT assay", "conditions": "A549, 48 h", "in_short": "as §1"}, "[4]": {"system": "MCF7", "assay": "Cytotoxicity against human MCF7 cells after 48 hrs by MTT assay", "conditions": "MCF7, 48 h", "in_short": "as §1"}, "[5]": {"system": "SW480", "assay": "Cytotoxicity against human SW480 cells after 48 hrs by MTT assay", "conditions": "SW480, 48 h", "in_short": "as §1"}}, "data": [{"smiles": "CC(C)C(=O)c1cc([C@@H]2CC[C@]3(C)C4=CCC5C(C)(C)[C@H](O)CC[C@]5(C)[C@H]4CC[C@@]23C)c[nH]1", "note": "(stereo partly drawn) [LAXIRACEMOSIN A]", "values": [{"measurement": "IC50", "setting": "[1]", "result": 3.1, "unit": "µM"}, {"measurement": "IC50", "setting": "[2]", "result": 9.5, "unit": "µM"}, {"measurement": "IC50", "setting": "[3]", "result": 5.4, "unit": "µM"}, {"measurement": "IC50", "setting": "[4]", "result": 16.8, "unit": "µM"}, {"measurement": "IC50", "setting": "[5]", "result": 7.2, "unit": "µM"}]}, {"smiles": "CC(C)C(=O)c1cc([C@@H]2CC[C@]3(C)C4=CCC5C(C)(C)C(=O)CC[C@]5(C)[C@H]4CC[C@@]23C)c[nH]1", "note": "(stereo partly drawn) [LAXIRACEMOSIN B]", "values": [{"measurement": "IC50", "setting": "[1]", "result": 12.8, "unit": "µM"}, {"measurement": "IC50", "setting": "[2]", "result": 19, "unit": "µM"}, {"measurement": "IC50", "setting": "[3]", "result": 13.4, "unit": "µM"}, {"measurement": "IC50", "setting": "[4]", "result": "> 20", "unit": "µM"}, {"measurement": "IC50", "setting": "[5]", "result": "> 20", "unit": "µM"}]}, {"smiles": "CC(C)(O)C(=O)c1cc([C@@H]2CC[C@]3(C)C4=CCC5C(C)(C)[C@H](O)CC[C@]5(C)[C@H]4CC[C@@]23C)c[nH]1", "note": "(stereo partly drawn) [LAXIRACEMOSIN D]", "values": [{"measurement": "IC50", "setting": "[1]", "result": 6.8, "unit": "µM"}, {"measurement": "IC50", "setting": "[2]", "result": "> 20", "unit": "µM"}, {"measurement": "IC50", "setting": "[3]", "result": "> 20", "unit": "µM"}, {"measurement": "IC50", "setting": "[4]", "result": "> 20", "unit": "µM"}, {"measurement": "IC50", "setting": "[5]", "result": "> 20", "unit": "µM"}]}, {"smiles": "C=C(C)C(=O)c1cc([C@@H]2CC[C@]3(C)C4=CCC5C(C)(C)[C@H](O)CC[C@]5(C)[C@H]4CC[C@@]23C)c[nH]1", "note": "(stereo partly drawn) [LAXIRACEMOSIN E]", "values": [{"measurement": "IC50", "setting": "[1]", "result": 1.5, "unit": "µM"}, {"measurement": "IC50", "setting": "[2]", "result": 2.7, "unit": "µM"}, {"measurement": "IC50", "setting": "[3]", "result": 3.7, "unit": "µM"}, {"measurement": "IC50", "setting": "[4]", "result": 5.1, "unit": "µM"}, {"measurement": "IC50", "setting": "[5]", "result": 3.7, "unit": "µM"}]}, {"smiles": "CC1(C)C2CC=C3[C@H](CC[C@@]4(C)[C@H](c5c[nH]c(C=O)c5)CC[C@]34C)[C@@]2(C)CC[C@H]1O", "note": "(stereo partly drawn) [LAXIRACEMOSIN F]", "values": [{"measurement": "IC50", "setting": "[1]", "result": 15.7, "unit": "µM"}, {"measurement": "IC50", "setting": "[2]", "result": 15.6, "unit": "µM"}, {"measurement": "IC50", "setting": "[3]", "result": "> 20", "unit": "µM"}, {"measurement": "IC50", "setting": "[4]", "result": "> 20", "unit": "µM"}, {"measurement": "IC50", "setting": "[5]", "result": "> 20", "unit": "µM"}]}]}
